Source: ChEMBL document CHEMBL1914395, “Design, synthesis, and biological evaluation of callophycin A and analogues as potential chemopreventive and anticancer agents” (Bioorg Med Chem, 2011)

How the values were obtained:
MCF7 [1] = assay: Antiproliferative activity against human MCF7 cells assessed as survival at 50 uM after 72 hrs by SRB assay relative to control; format: functional; conditions: MCF7, 72 h, read-out: Survival
Summary of the method: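 MCF7 cells (1 × 10^4 per well) were plated onto compound and kept at 37°C, 5% CO2 for 72 h. Cells were fixed in 10% TCA for 30 min and stained with 0.4% SRB in 1% acetic acid for 30 min. Bound dye was dissolved in 10 mM Tris (pH 10.0) and read at 515 nm. Survival is given as % of DMSO-treated controls, screened at 50 μM.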

MCF7 [2] = assay: Antiproliferative activity against human MCF7 cells after 72 hrs by SRB assay; format: functional, cell-based; conditions: MCF7, 72 h
Summary of the method: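 MCF7 cells, 1 × 10^4 per well, plated directly onto compounds and incubated 72 h at 37°C, 5% CO2. Fixed with 10% TCA, stained with 0.4% SRB in 1% acetic acid. Bound dye dissolved in 10 mM Tris pH 10.0, absorbance read at 515 nm. Survival expressed relative to DMSO-treated controls.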

HEK293 [3] = assay: Inhibition of TNF-alpha-induced NFkappaB activation in human HEK293 cells at 50 uM after 6 hrs by luciferase assay relative to control; format: cell-based
Summary of the method: (§1)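 Cells incubated 6 h with TNFα plus test compound, then luciferase activity measured. Results expressed as percent of TNFα-treated control. Screening concentration 50 μM.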

[4] = target: NAD(P)H dehydrogenase [quinone] 1 (Mus musculus) (UniProt Q64669); assay: Induction of quinone reductase 1 activity in mouse Hepa-1c1c7 cells at 50 uM by MTT assay relative to untreated control; format: cell-based
NAD(P)H dehydrogenase [quinone] 1 (Mus musculus), sequence (Q64669 whole entry): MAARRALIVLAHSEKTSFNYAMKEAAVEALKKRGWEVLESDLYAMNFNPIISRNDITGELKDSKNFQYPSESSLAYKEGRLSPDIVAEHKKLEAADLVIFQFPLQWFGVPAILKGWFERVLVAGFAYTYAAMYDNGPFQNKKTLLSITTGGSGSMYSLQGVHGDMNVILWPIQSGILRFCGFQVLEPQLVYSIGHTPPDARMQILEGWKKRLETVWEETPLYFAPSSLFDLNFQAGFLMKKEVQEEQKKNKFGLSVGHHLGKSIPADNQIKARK
Summary of the method: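 Hepa 1c1c7 murine hepatoma cells treated with compound at 50 μM. QR1 measured by NADPH-dependent, menadiol-mediated reduction of MTT to formazan. Protein measured by crystal violet staining of identical plates. Specific activity is nmol formazan per mg protein per min. Induction ratio is treated versus DMSO-treated control.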

[5] = target: T1, Nitric oxide synthase, inducible (Mus musculus, UniProt P29477); assay: Inhibition of iNOS-mediated nitric oxide production in LPS-stimulated mouse RAW 264.7 cells pretreated 15 mins before LPS challenge measured after 20 hrs relative to control; format: cell-based
T1 sequence (P29477 whole entry): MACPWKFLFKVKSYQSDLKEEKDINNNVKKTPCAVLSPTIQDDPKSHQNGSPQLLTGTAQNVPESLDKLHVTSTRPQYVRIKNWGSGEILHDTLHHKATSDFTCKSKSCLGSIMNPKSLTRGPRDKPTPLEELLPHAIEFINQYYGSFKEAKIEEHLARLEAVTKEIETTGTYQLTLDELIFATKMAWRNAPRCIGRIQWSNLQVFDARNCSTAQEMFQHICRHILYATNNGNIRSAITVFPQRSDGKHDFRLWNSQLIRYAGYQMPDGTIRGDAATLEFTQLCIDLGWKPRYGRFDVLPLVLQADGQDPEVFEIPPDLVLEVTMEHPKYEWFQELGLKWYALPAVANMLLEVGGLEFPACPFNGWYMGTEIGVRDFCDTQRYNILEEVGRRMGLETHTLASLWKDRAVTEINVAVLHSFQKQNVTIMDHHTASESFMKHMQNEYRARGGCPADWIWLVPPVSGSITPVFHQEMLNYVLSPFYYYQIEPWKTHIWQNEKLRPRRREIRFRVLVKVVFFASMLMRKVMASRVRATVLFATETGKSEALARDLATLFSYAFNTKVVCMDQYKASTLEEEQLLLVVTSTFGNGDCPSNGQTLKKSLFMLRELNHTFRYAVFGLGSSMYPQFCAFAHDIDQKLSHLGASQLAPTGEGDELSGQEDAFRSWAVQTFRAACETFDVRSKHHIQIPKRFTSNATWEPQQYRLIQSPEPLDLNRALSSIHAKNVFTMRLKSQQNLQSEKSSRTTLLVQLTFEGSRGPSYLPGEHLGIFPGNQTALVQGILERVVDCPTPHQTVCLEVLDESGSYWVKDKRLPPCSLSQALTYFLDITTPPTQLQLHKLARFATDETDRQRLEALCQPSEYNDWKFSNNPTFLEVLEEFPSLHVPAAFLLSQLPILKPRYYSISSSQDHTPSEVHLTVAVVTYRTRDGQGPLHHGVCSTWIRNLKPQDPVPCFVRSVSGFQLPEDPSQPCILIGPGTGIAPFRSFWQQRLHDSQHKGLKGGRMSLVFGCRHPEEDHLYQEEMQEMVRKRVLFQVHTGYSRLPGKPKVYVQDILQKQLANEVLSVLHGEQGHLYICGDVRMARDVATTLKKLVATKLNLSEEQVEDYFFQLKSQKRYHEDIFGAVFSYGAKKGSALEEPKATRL
Summary of the method: (§2)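 RAW 264.7 cells cultured 24 h at 37°C, then given serially diluted compounds for 15 min before LPS (1 μg/mL) for 20 h. Nitrite in the medium measured with Griess reagent at 540 nm against a sodium nitrite standard curve. Cytotoxicity checked by SRB under the same conditions.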

HEK293 [6] = assay: Inhibition of TNF-alpha-induced NFkappaB activation in human HEK293 cells assessed as cell survival at 50 uM after 6 hrs by luciferase assay relative to control; format: cell-based
[7] = target: T2, Nitric oxide synthase, inducible (Mus musculus) (UniProt P29477); assay: Inhibition of iNOS-mediated nitric oxide production in LPS-stimulated mouse RAW 264.7 cells assessed as cell survival at 50 uM pretreated 15 mins before LPS challenge measured after 20 hrs relative to control; format: cell-based
T2 sequence (whole entry): T1 sequence (P29477 whole entry)
Summary of the method: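 RAW 264.7 cells were incubated at 37°C, 5% CO2 for 24 h. They were then exposed to compound for 15 min before LPS (1 μg/mL) was added for 20 h. Cytotoxicity was measured by SRB staining under the same conditions. Survival is expressed as % relative to vehicle-treated controls at 50 μM.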

Aromatase [8] = target: T3, Aromatase (Homo sapiens, UniProt P11511); assay: Inhibition of aromatase after 10 mins preincubation by plate reader relative to control
T3 sequence (P11511 whole entry): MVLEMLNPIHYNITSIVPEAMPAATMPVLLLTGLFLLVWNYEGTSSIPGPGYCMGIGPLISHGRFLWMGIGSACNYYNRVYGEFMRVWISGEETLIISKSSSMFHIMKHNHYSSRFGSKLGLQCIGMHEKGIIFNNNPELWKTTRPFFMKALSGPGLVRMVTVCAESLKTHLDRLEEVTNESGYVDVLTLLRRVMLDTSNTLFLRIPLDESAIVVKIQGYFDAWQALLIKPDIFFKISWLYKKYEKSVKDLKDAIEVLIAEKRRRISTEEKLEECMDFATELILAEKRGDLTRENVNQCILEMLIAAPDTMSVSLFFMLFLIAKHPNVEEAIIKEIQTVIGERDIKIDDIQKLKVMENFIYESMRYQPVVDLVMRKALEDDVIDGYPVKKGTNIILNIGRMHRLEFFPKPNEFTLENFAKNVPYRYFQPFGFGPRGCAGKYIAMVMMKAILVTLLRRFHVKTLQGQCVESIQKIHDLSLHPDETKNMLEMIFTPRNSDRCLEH

Aromatase [9] = target: T3, Aromatase; assay: Inhibition of aromatase at 50 uM after 10 mins preincubation by plate reader relative to control
Summary of the method: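 CYP19 enzyme. Compound pre-incubated 10 min with an NADPH-regenerating system (NADP+, glucose 6-phosphate, G6PDH, MgCl2, albumin) in 50 mM potassium phosphate pH 7.4. Enzyme and 0.4 μM dibenzylfluorescein substrate then added, 30 min at 37 °C. Quenched with 2 N NaOH and incubated a further 2 h at 37 °C. Fluorescence read at ex 485/em 530 nm. Compound tested at 50 μM.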

[10] = target: T2, Nitric oxide synthase, inducible (Mus musculus); assay: Inhibition of iNOS-mediated nitric oxide production in LPS-stimulated mouse RAW 264.7 cells at 50 uM pretreated 15 mins before LPS challenge measured after 20 hrs relative to control; format: cell-based; summary of the method: as §2
[11] = target: NAD(P)H dehydrogenase [quinone] 1 (Mus musculus) (UniProt Q64669); assay: Induction of quinone reductase 1 activity in mouse Hepa-1c1c7 cells assessed as cell survival at 50 uM by MTT assay relative to control; format: cell-based
[12] = target: NAD(P)H dehydrogenase [quinone] 1 (Mus musculus) (UniProt Q64669); assay: Induction of quinone reductase 1 in mouse Hepa 1c1c7 cells assessed as concentration of compound required to double enzyme activity by MTT assay; format: cell-based
Summary of the method: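 Dose-response in Hepa 1c1c7 cells, run for substances with induction ratio >2 at 50 μM. QR1 activity measured as menadiol-mediated, NADPH-dependent MTT reduction to formazan, normalised to crystal violet protein content. CD is the concentration that doubles specific activity relative to DMSO control.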

[13] = Inhibition of TNF-alpha-induced NFkappaB activation in human HEK293 cells after 6 hrs by luciferase assay; format: cell-based; conditions: HEK293, 6 h; summary of the method: as §1

Compound: COC(=O)[C@@H]1Cc2c([nH]c3ccccc23)CN1S(=O)(=O)c1ccc(C)cc1
- viability at 50 µM (MCF7 [1]): 19%
- IC50 (MCF7 [2]): 37 µM
- inhibition (HEK293 [3]): 6%
- Ratio [4]: 1.3
- IC50 [5]: 22.6 µM
- Survival (HEK293 [6]): 171%
- Survival [7]: 116%
- IC50 (Aromatase [8]): 63.2 µM
- inhibition at 50 µM (Aromatase [9]): 41.7%
- inhibition [10]: 73.8%
- Survival [11]: 61%

Compound: COC(=O)[C@@H]1Cc2c([nH]c3ccccc23)CN1CC1CC1
- viability at 50 µM (MCF7 [1]): 85.6%
- CD [12]: 34 µM
- inhibition (HEK293 [3]): 54.1%
- Ratio [4]: 2.2
- Survival (HEK293 [6]): 152%
- Survival [7]: 99.8%
- IC50 (Aromatase [8]): 58.6 µM
- inhibition at 50 µM (Aromatase [9]): 47.7%
- inhibition [10]: 23.5%
- Survival [11]: 68.6%

Compound: COC(=O)[C@@H]1Cc2c([nH]c3ccccc23)CN1C(=O)NC(C)C
- IC50 [13]: 26.5 µM
- viability at 50 µM (MCF7 [1]): 71%
- CD [12]: 6.4 µM
- inhibition (HEK293 [3]): 69%
- Ratio [4]: 2.9
- Survival (HEK293 [6]): 117%
- Survival [7]: 94.3%
- IC50 (Aromatase [8]): 47.3 µM
- inhibition at 50 µM (Aromatase [9]): 54%
- inhibition [10]: 37.8%
- Survival [11]: 61.2%
